Test results from ChEMBL document CHEMBL1148898, “New ring C-seco limonoids from Brazilian Melia azedarach and their cytotoxic activity” (J Nat Prod, 2004).
Activity calls are given as the source filed them. The calls are words filed in the database; no cut-off is given here.

How the values were obtained:
HeLa S3 = assay: (§1) Cytotoxicity against human HeLaS3 cells after 72 hrs by WST1 assay; format: functional, cell-based
Method in brief: (§2)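 HeLa S3 cells seeded at 500 cells/well in minimum essential medium and cultured overnight. Compounds then added at final concentrations of 0.1, 1, 10 and 100 µM and incubated 72 h. WST-1 (Cell Counting Kit) added per manufacturer's protocol, followed by a further 2 h incubation. Absorbance read at 450 nm.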

[1] = Toxicity in brine shrimp at 100 ug/mL; format: organism-based; details: artemia, in vivo; read-out: Activity
[2] = as §1; format: functional, cell-based; details: HeLa S3, 72 h; method in brief: as §2

For `COC(=O)C[C@@H]1[C@]2(C)C3=C(C)[C@H](c4ccoc4)C[C@H]3O[C@@H]2[C@H](OC(C)=O)[C@H]2[C@](C)(C=O)[C@H](O)C[C@H](OC(=O)/C=C/c3ccccc3)[C@]12C`, the Activity (HeLa S3) was “inactive” and the mortality at 100 ug/mL [1] was 100%.

For `COC(=O)C[C@@H]1[C@]2(C)C3=C(C)[C@H](c4ccoc4)C[C@H]3O[C@@H]2[C@H](OC(C)=O)[C@H]2[C@](C)(C=O)[C@H](O)C[C@H](OC(=O)c3ccccc3)[C@]12C`, the Activity (HeLa S3) was “inactive” and the mortality at 100 ug/mL [1] was 100%.

Molecule `C/C=C(\C)C(=O)O[C@@H]1[C@@H]2OC[C@]3(C)[C@H](OC(C)=O)C[C@H](OC(=O)c4ccccc4)[C@@](C)([C@@H]23)[C@H]2CC(=O)O[C@H]3C[C@@H](c4ccoc4)C(C)=C3[C@]12C` [1-O-DEACETYL-1-O-BENZOYLOHCHINOLIDE B] has an IC50 [2] of 33 µM and a mortality at 100 ug/mL [1] of 100%.

With `C/C=C(\C)C(=O)O[C@H]1C[C@@H](OC(C)=O)[C@@]2(C)CO[C@H]3[C@@H](OC(=O)c4ccccc4)[C@@]4(C)C5=C(C)[C@H](c6ccoc6)C[C@@H]5OC(=O)C[C@@H]4[C@]1(C)[C@@H]32` [1-O-DEACETYL-1-O-TIGLOYLOHCHINOLIDE A] the IC50 [2] was 29.7 µM and the mortality at 100 ug/mL [1] was 100%.

Work on `C/C=C(\C)C(=O)O[C@@H]1[C@@H]2OC[C@]3(C)[C@H](OC(C)=O)C[C@H](OC(=O)/C(C)=C/C)[C@@](C)([C@@H]23)[C@H]2CC(=O)O[C@H]3C[C@@H](c4ccoc4)C(C)=C3[C@]12C` [1-O-DEACETYL-1-O-TIGLOYLOHCHINOLIDE B] yielded an IC50 [2] of 33.8 µM and a mortality at 100 ug/mL [1] of 100%.

`CC(=O)O[C@@H]1C[C@H](O)[C@@]2(C)[C@H]3[C@@H](OC[C@]13C)[C@@H](OC(=O)c1ccccc1)[C@@]1(C)C3=C(C)[C@H](c4ccoc4)C[C@@H]3OC(=O)C[C@@H]12` [1-O-DEACETYLOHCHINOLIDE A] showed an IC50 [2] of 2.4 µM and a mortality at 100 ug/mL [1] of 100%.

In the case of `C/C=C(\C)C(=O)O[C@@H]1[C@@H]2OC[C@]3(C)[C@H](OC(C)=O)C[C@H](O)[C@@](C)([C@@H]23)[C@H]2CC(=O)O[C@H]3C[C@@H](c4ccoc4)C(C)=C3[C@]12C` [1-O-DEACETYLOHCHINOLIDE B], the IC50 [2] is reported as 0.1 µM and the mortality at 100 ug/mL [1] is reported as 100%.

Work on `O=c1[nH]cc(F)c(=O)[nH]1` [FLUOROURACIL] yielded an IC50 [2] of 5.4 µM.

With `C/C=C(\C)C(=O)O[C@H]1C[C@@H](O)[C@@](C)(C=O)[C@@H]2[C@@H](OC(C)=O)[C@H]3O[C@@H]4C[C@@H](c5ccoc5)C(C)=C4[C@@]3(C)[C@@H](CC(=O)OC)[C@@]12C` [OHCHINOLAL] the Activity (HeLa S3) was “inactive” and the mortality at 100 ug/mL [1] was 100%.

In the case of `CC(=O)O[C@H]1C[C@@H](OC(C)=O)[C@@]2(C)CO[C@H]3[C@@H](OC(=O)c4ccccc4)[C@@]4(C)C5=C(C)[C@H](c6ccoc6)C[C@@H]5OC(=O)C[C@@H]4[C@]1(C)[C@@H]32` [OHCHNOLIDE A], the Activity (HeLa S3) is reported as “inactive” and the mortality at 100 ug/mL [1] is reported as 100%.

`C/C=C(\C)C(=O)O[C@@H]1[C@@H]2OC[C@]3(C)[C@H](OC(C)=O)C[C@H](OC(C)=O)[C@@](C)([C@@H]23)[C@H]2CC(=O)O[C@H]3C[C@@H](c4ccoc4)C(C)=C3[C@]12C` [OHCHNOLIDE B] showed an IC50 [2] of 40.5 µM and a mortality at 100 ug/mL [1] of 100%.
